In ChEMBL document CHEMBL3124801, “Structure-based optimization of tyrosine kinase inhibitor CLM3. Design, synthesis, functional evaluation, and molecular modeling studies” (J Med Chem, 2014):

Columns and labels:
[1] = Antiproliferative activity against HNDF after 72 hrs by cell counter; conditions: Homo sapiens
HUVEC = assay: Antiproliferative activity against HUVEC after 72 hrs by cell counter; conditions: Homo sapiens
TT [2] = assay: Antiproliferative activity against human TT cells after 72 hrs by cell counter
[3] = biological target: Proto-oncogene tyrosine-protein kinase receptor Ret (Homo sapiens) (UniProt P07949); assay: Inhibition of recombinant human RET at 100 uM incubated for 5 mins with substrate prior to protein addition by fluorescence assay relative to control
Method in brief: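 Human recombinant RET was assayed with Omnia Tyr peptide 7 substrate at 30 °C, from 1 mM ATP and 1 mM DTT stocks, with DMSO ≤1% final. Mix plus inhibitor was preincubated 5 min before kinase was added to start the reaction. Fluorescence (ex 360/em 485 nm) was followed over time, and activity was taken from a linear fit of intensity versus time. Compounds were screened at 100 μM.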

TT [4] = assay: Antiproliferative activity against human TT cells
[5] = Antiproliferative activity against HMVEC-d cells after 72 hrs; conditions: Homo sapiens
8305C = assay: cells; conditions: Homo sapiens, 72 h

Chain of Proto-oncogene tyrosine-protein kinase receptor Ret (Homo sapiens) (P07949 whole entry): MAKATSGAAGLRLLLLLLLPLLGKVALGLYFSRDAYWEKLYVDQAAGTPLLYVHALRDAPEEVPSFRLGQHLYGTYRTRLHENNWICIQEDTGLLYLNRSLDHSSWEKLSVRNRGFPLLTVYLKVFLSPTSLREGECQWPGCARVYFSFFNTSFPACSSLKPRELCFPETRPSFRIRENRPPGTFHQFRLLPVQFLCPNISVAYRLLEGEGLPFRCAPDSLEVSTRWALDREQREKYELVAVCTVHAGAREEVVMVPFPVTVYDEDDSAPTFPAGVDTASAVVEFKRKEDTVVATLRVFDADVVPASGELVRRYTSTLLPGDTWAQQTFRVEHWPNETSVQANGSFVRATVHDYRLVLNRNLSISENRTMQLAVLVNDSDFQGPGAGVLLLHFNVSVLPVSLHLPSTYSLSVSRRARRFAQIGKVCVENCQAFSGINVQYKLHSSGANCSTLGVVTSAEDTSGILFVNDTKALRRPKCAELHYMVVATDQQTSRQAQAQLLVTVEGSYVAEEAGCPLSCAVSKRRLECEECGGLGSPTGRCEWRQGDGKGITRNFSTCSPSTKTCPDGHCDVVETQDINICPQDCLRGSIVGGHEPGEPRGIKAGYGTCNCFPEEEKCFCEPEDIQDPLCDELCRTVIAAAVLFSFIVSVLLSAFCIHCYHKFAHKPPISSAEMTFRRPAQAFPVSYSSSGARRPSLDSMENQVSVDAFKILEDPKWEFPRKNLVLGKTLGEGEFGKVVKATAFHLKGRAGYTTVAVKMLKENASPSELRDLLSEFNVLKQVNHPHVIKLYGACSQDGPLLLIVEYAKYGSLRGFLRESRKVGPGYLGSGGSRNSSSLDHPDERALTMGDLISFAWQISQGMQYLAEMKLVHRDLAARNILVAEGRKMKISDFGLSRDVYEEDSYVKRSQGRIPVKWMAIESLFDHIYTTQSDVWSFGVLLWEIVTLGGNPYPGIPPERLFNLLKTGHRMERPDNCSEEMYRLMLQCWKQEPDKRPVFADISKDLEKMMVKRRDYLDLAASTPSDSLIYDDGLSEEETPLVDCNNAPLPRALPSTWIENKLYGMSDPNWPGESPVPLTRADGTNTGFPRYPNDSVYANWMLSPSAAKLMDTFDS

O=S(=O)(Cc1ccccc1)Nc1cccc(CNc2ncnc3c2cnn3CCc2ccccc2)c1
IC50 [1]: 23.6 µM
IC50 (HUVEC): 50.7 µM
IC50 (TT [2]): 5.97 µM

C[C@@H](Nc1ncnc2c1cnn2CCc1ccccc1)c1ccccc1
inhibition [3]: 48%
IC50 (TT [4]): 26.9 µM
IC50 [5]: 0.0004 µM
IC50 (8305C): 9.2 µM

O=S(=O)(Nc1cccc(CNc2ncnc3c2cnn3CCc2ccccc2)c1)c1ccccc1
IC50 (HUVEC): 22.6 µM
IC50 (TT [2]): 8.08 µM

O=C(Nc1cccc(CNc2ncnc3c2cnn3CCc2ccccc2)c1)c1ccc([N+](=O)[O-])cc1
IC50 [1]: 22 µM
IC50 (HUVEC): 16.6 µM
IC50 (TT [2]): 6.13 µM

O=C(Nc1cccc(CNc2ncnc3c2cnn3CCc2ccccc2)c1)c1ccccc1
IC50 (HUVEC): 15.3 µM
IC50 (TT [2]): 13.8 µM

O=C(Nc1ccccc1)Nc1cccc(CNc2ncnc3c2cnn3CCc2ccccc2)c1
IC50 (HUVEC): 13.4 µM
IC50 (TT [2]): 8.42 µM

O=[N+]([O-])c1ccc(S(=O)(=O)Nc2cccc(CNc3ncnc4c3cnn4CCc3ccccc3)c2)cc1
inhibition [3]: 57%

O=C(Nc1cccc(CNc2ncnc3c2cnn3CCc2ccccc2)c1)c1ccc(Br)cc1
IC50 (HUVEC): 9.83 µM
IC50 (TT [2]): 13.5 µM

O=C(Nc1cccc(CNc2ncnc3c2cnn3CCc2ccccc2)c1)c1ccc(F)cc1
IC50 (HUVEC): 15.9 µM
IC50 (TT [2]): 13.6 µM

O=C(Nc1ccc(Br)cc1)Nc1cccc(CNc2ncnc3c2cnn3CCc2ccccc2)c1
IC50 (HUVEC): 18.6 µM
IC50 (TT [2]): 9.86 µM

COc1ccc(S(=O)(=O)Nc2cccc(CNc3ncnc4c3cnn4CCc3ccccc3)c2)cc1OC
inhibition [3]: 8%

O=C(Nc1ccc([N+](=O)[O-])cc1)Nc1cccc(CNc2ncnc3c2cnn3CCc2ccccc2)c1
inhibition [3]: 37%
